# An excerpt weighted towards active compounds, which were near 3.5% of everything screened.
# ERAP1 HTS inh – ERAP1 (human) enzyme inhibition. AID 652197. inhibition, % at 10.7 µM. recombinant ERAP1, Leu-AMC fluorescence, 60 min. Q9NZ08. hit rate 0.15% among 340,000;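 active means mean replicate inhibition of at least 30%, or all replicates individually reaching that 30% level; inactive means mean below 30% and not every replicate reaching it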;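 further: 0% = neutral control wells and 100% = L-leucinethiol positive control wells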
# Target sequence (Q9NZ08 whole entry, looked up): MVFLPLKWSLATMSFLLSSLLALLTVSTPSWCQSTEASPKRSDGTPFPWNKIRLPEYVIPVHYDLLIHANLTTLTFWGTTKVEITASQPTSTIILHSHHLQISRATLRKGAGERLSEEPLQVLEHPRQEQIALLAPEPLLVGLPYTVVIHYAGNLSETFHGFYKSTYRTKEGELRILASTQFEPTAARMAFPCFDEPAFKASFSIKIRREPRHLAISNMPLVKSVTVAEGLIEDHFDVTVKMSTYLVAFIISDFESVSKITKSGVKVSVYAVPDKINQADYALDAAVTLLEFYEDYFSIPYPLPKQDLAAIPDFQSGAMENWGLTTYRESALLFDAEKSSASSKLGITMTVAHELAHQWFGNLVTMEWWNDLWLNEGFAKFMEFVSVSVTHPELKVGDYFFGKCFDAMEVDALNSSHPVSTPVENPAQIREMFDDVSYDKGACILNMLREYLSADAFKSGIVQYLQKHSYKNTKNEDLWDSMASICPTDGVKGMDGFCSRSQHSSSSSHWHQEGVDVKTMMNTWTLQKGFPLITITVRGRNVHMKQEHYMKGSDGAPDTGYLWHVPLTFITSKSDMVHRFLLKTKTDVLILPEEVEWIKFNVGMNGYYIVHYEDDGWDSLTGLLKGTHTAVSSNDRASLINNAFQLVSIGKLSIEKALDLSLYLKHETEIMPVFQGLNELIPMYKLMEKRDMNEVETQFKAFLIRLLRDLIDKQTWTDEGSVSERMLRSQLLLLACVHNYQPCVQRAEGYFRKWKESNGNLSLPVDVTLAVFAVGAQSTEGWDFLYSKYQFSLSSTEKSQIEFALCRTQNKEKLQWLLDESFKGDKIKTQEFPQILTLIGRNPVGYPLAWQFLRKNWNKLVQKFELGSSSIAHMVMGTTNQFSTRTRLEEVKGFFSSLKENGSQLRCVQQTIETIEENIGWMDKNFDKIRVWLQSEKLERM
# Env fusion inh – blocks HIV Env-driven cell-cell fusion. inhibition, % at 12.3 µM. hit rate 1.1% among 360,000. HeLa-JRFL Env/CEM21 cell fusion, luciferase;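 active means mean replicate inhibition score of at least 50 and every replicate individually at or above 50; inconclusive means only one of the two criteria met; inactive means mean below 50 and not all replicates reaching 50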;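 further: 0% = plate neutral controls and 100% = maraviroc near 300 nM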
# Wnt act – Wnt/beta-catenin pathway activation. Wnt/beta-catenin reporter cell assay, activator, plate reader. AID 743398. hit rate 1.2% among 300,000. activation, % at 9.35 µM; in the data active means activation above about 30%, passing the limit was not always enough; inconclusive means no clear call, values can overlap the other calls;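 further: 0% = neutral control wells and 100% = positive control wells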
# esBAF inh – inhibitors of esBAF chromatin remodeling in mouse ES cells; Bmi1-luciferase knock-in reporter, 24 h; 100% = twice the neutral-well signal; reporter increase, % at 12.5 µM; hit rate 2% among 350,000; AID 602393; in the data active means activation above about 40%; inconclusive means no clear call, values can overlap the other calls;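 further: 0% = median of the plate's neutral control wells and 100% = double that signal; a rise in the Bmi1 reporter signal indicates esBAF inhibition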
# Cneo AK release – Cryptococcus neoformans lysis via adenylate kinase release | C. neoformans lysis, adenylate kinase release luminescence, 4 h; normalised: neutral wells 0, clomiphene wells 100 | lysis activity, % at 15 µM | hit rate 0.2% among 360,000;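 active means mean lysis activity across replicates of at least 80%, whatever share of replicates individually reach that level; inactive means mean lysis activity below 80%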
#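 Material – Cryptococcus neoformans yeast cells · Quantity – 5 × 10^6 yeast cells/mL · Buffer or medium – YPD medium · Compound – single dose · Timing – 4 h static compound exposure, 37 °C, read 1 h post-reagent · Signal – adenylate kinase release luminescence · Read-out basis – lysis from increased AK signal · Benchmarks – Clomiphene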
# MITF TRPM1 HTS – increases MITF-driven TRPM1 promoter luciferase signal; activation, % at 12.5 µM; SK-MEL-5 TRPM1-promoter luciferase, 24 h; % of positive control, neutral wells = 0; hit rate 0.75% among 300,000;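 active means mean activation of at least 80% with every replicate also reaching 80%; inconclusive means mean reaches 80% but some replicate falls short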;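 further: 0% = neutral control wells and 100% = parthenolide positive control wells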
# * = called active by the depositor; ? = inconclusive; . = not tested or not shown; ! = not active in a repeat; [ ] = another dose, or the depositor's remark.
SMILES,ERAP1 HTS inh,Env fusion inh,Wnt act,esBAF inh,Cneo AK release,MITF TRPM1 HTS
O=C(Nc1ccc(F)cc1)NC1CCCCCCC1,-0.4,-22.7,12.4,59.1*,3.3,105.2*
O=C(Nc1nnc(S(=O)(=O)N2CCOCC2)s1)c1cccc(F)c1,5.6,11.8,20.2,58.1*,-1.3,.
C[C@H](CO)N1C[C@H](C)[C@@H](CN(C)Cc2ccc(Cl)c(Cl)c2)Oc2c(NS(=O)(=O)c3cccs3)cccc2C1=O,6.6,62.2*!,-3.0,-3.6,0.4,-2.5
O=C(CSc1ccccc1)Nc1ccc2c(c1)OCO2,1.9,-27.9,23.5,44.1*,-0.2,89.2*
CCCNC(=O)C[C@H]1C[C@@H]2c3cc(NC(=O)Nc4ccccc4)ccc3O[C@@H]2[C@H](CO)O1,.,47.8[16.7 µM],.,-0.4,29.1,.
c1ccc(CCNc2ccccn2)nc1,1.2,-15.3,6.6,.,.,45.0
Cc1ccc(S(=O)(=O)Nc2ccc3c(c2)C(=O)N([C@H](C)CO)C[C@H](C)[C@H](CN(C)Cc2ccccc2)O3)cc1,1.7,-10.5[16.7 µM],.,1.1,-2.5,.
CCC(=O)Nc1cccc(C(=O)OCC(=O)c2ccccc2Cl)c1,.,-160.2,.,50.8*,-0.9,67.0
COc1ccc2c3c([nH]c2c1)[C@H](CO)N(Cc1ccccc1OC)CC31CN(C)C1,53.2*,.,.,.,.,.
C[C@H]1CN([C@@H](C)CO)S(=O)(=O)c2ccc(C3=CCCC3)cc2O[C@H]1CN(C)C(=O)c1ccccn1,-3.9,-1.2[16.7 µM],.,5.8,-2.6,.
COCC(=O)Nc1ccc2c(c1)OC[C@H](C)N(CCC(F)(F)F)C[C@@H](C)[C@H](OC)CN(C)C2=O,-2.5,-6.3[16.7 µM],.,2.5,-10.4,.
O=C(Nc1nc2ccc(C(=O)N3CCCCC3)cc2s1)C1CCCCC1,-1.7,3.4,-1.0,.,.,0.3
NC(=O)CC(NC(=O)Cc1ccc(Br)cc1)c1ccc(N2CCCCCCC2)c([N+](=O)[O-])c1 (stereo unspecified),5.4,?,-4.1,-0.8,-0.7,16.1
CCC1(c2ccc(Cl)cc2)NC(=O)N(CC(=O)NC2CCCCCC2)C1=O (stereo unspecified),-3.2,-22.5,2.6,-2.3,11.0,7.7
COc1ccc(CN(C)C[C@@H]2OCCCC[C@H](C)Oc3ccc(NS(=O)(=O)c4cn(C)cn4)cc3C(=O)N([C@@H](C)CO)C[C@H]2C)cc1,-0.9,-31.2[16.7 µM],.,-7.7,45.4,.
CC(C)COc1ccc(-c2nn(-c3ccccc3)cc2C(=O)Nc2nccs2)cc1,.,71.7*,-8.6,-2.7,0.2,.
Cc1ccc(-c2cc(-c3ccccc3)no2)c(O)c1,.,-320.0,.,.,-5.6,-9.5
O=C(OCc1c(Cl)cccc1Cl)c1ccccn1,.,.,.,5.0,2.0,13.6
Fc1ccccc1CSc1nnc(-c2cccs2)o1,-1.7,.,42.5*,.,.,105.6*
CN1C(=O)c2cc(NC(=O)c3cccc(F)c3)ccc2OC[C@H]2O[C@@H](CC(=O)NC3CCC3)CC[C@@H]21,1.1,.,.,.,.,.
CC(C)OC(=O)Cn1nnc2c(cnn2-c2ccccc2)c1=O,.,.,.,46.9*,1.0,41.3
Cc1ccccc1NC(=O)c1ccc(CSc2ncccn2)cc1,0.5,.,4.1,46.3*,0.6,35.3
COc1ccc(/[N+]([O-])=C/c2ccoc2)cc1,-0.5,.,41.3*,80.4*,-18.8,106.0*
CC(NCC(O)COc1ccc2ccccc2c1)c1ccccc1 (stereo unspecified),-7.4,64.7*,-0.5,1.2,0.8,-2.7
COc1ccc(CNc2nc3nc(C)cc(C)n3n2)cc1,1.4,.,1.8,13.3,-3.4,26.2
SMILES,ERAP1 HTS inh,Env fusion inh,Wnt act,esBAF inh,Cneo AK release,MITF TRPM1 HTS
COc1cc(C(=O)Nc2nnc(SCC(=O)NCC3CCCO3)s2)cc(OC)c1OC (stereo unspecified),0.7,-1.7,3.5,3.9,3.8,-12.3
CC(=O)c1ccc(NC(=S)Nc2cccc3cnccc23)cc1,0.1,-6.6,11.5,.,.,12.5
CN1C(=O)c2cc(NC(=O)c3cccc(F)c3)ccc2OC[C@@H]2O[C@H](CC(=O)O)CC[C@@H]21,.,-6.7[16.7 µM],.,-1.0,-0.8,.
CCS(=O)(=O)N1Cc2ccccc2CC1C(=O)NC(C)C12CC3CC(CC(C3)C1)C2 (stereo unspecified),.,101.6*,28.4,-4.7,-0.7,7.3
O=C(CSc1nnc(-c2ccc(Cl)cc2)o1)N1CCOCC1,0.8,-3.9,9.9,?,1.7,97.1*
C[C@@H]1CN([C@H](C)CO)C(=O)c2c(c3ccccc3n2C)-c2ccccc2CO[C@H]1CN(C)S(=O)(=O)c1cccc(F)c1,1.6,48.8[16.7 µM],.,-2.7,-1.7,.
CC(=O)N(C)C[C@@H]1[C@H](c2ccc(-c3cccnc3)cc2)[C@H](CO)N1C(=O)C1CC1,2.7,.,.,.,.,.

# Compound activity (PubChem BioAssay)
